Experimental data taken from PubChem BioAssay.
Inconclusive results are not listed.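 The calls were made as follows, unless noted: active = cell viability at or below a set limit in both duplicate runs, the limit being the all-compound median minus 4 SD (cut at about 23% in these data, passing the limit was not always enough); inconclusive = no clear call, values can overlap the other calls; inactive = the rest.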

Assays:
[1] = S. cerevisiae growth inhibition in permissive medium (OD615), pilot counter-assay for S. cerevisiae lifespan shortening project, permissive growth control (AID 705;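 active = growth inhibition above 25% in both replicates, a cutoff set 3 SD above the mean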); settings: OD615, 24 h, at 10 µM, hits give high values
In short: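 assay system = Saccharomyces cerevisiae strain carrying genetically modified DeaD replicative-lifespan system | medium = SC raffinose/galactose permissive medium | dosing = 10 µM single dose, 0.25% DMSO | schedule = 24 h compound exposure at 30 °C after 4 h pre-growth | measured by = OD at 615 nm | read-out basis = growth inhibition from lowered OD615 after 24 h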

[2] = S. cerevisiae growth inhibition in restrictive medium, OD615, pilot screen, restrictive growth control, yeast lifespan reduction project (AID 706;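 active = growth inhibition above a set limit, 3 SD over mean compound inhibition, in both replicates, cut at about 43% in these data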;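 also: modified DeaD lifespan yeast strain shifted to restrictive glucose medium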); settings: OD615, 48 h, at 10 µM, hits give high values
In short: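 Buffer or medium: CSMM-D glucose medium. Material: genetically modified Saccharomyces cerevisiae, DeaD replicative lifespan assay strain. Times: 48 h compound exposure at 30 °C. Measured by: optical density at 615 nm.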

[3] = doxorubicin toxicity protection in MRP-1 cells – H69AR cells, CellTiter-Glo, duplicate, MRP-1 activator project, pilot screen (AID 807;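 active = viability increase at or above a cutoff of the median across tested compounds plus 3 SD, cut at about 8.5% in these data, passing the limit was not always enough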;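 also: compound pretreatment 18-22 h then 72 h combined with doxorubicin; 0% = doxorubicin alone and 100% = vehicle without doxorubicin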); settings: H69AR viability with doxorubicin, CellTiter-Glo luminescence; at 10 µM; hits give high values
[4] = viability of HCT116 without oncogenic beta-catenin – human colon tumor cells, pilot screen (AID 823); settings: HCT116 beta-catenin knockout viability, CellTiter-Glo, 60 h; at 10 µM; hits give low values;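 also: 0% = wells killed by 20 µM Hyamine and 100% = untreated DMSO cell wells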
[5] = viability of PTEN-null HCT116 cells – cell-based, HCT116 clonal line, CellTiter-Glo, pilot screen (AID 824;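 active = viability at or below 27.92% in each of two runs, the all-compound median minus 4 SD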;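 also: 0% = 20 µM Hyamine control and 100% = vehicle cell control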); settings: HCT116 PTEN-deleted viability, 60 h, at 10 µM, hits give low values
[6] = RAM pathway blockade in budding yeast – dse1pr::URA3 reporter, 5-FOA selection, pilot screen (AID 869;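 active = inhibition over a set limit, the all-compound mean plus 3 SD, in both replicate runs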;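 also: 0% = DMSO wells with no growth and 100% = 10 µM 1-NA-PP1 with full growth; RAM network block rescues cells from 5-FOA so hits raise OD615 growth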); settings: S. cerevisiae dse1pr::URA3 5-FOA growth, OD615, 2 d; at 10 µM; hits give high values; strain carries analog-sensitive mutant Cbk1 kinase
[7] = RAM signaling pathway blockade in yeast – S. cerevisiae, Pdr1DBD-CYC8 efflux-inhibited sensitized strain, primary screen (AID 1298;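 active = RAM network inhibition above 8.4% in each of two replicates, 3 SD over the compound average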;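 also: 0% = DMSO untreated cells without growth and 100% = 10 µM 1-NA-PP1 full growth; higher means more yeast growth rescued from 5-FOA killing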); settings: S. cerevisiae cbk1-as DSE1-URA3 strain, 5-FOA growth OD615, 2 d; at 50 µM; hits give high values

CN1CCN(Cc2ccc(OCc3ccccc3)cc2)CC1
inactive: growth inhibition [1] -3.27% | growth inhibition [2] -1.79% | viability increase [3] -2.45% | viability [4] 88.1% | viability [5] 91.4% | inhibition [6] -0.965% | RAM network inhibition [7] -0.47%

CCN(CC)c1cc(C)c2cc(NC(=O)CNC(C)=O)ccc2n1
inactive: growth inhibition [1] -10.4% | growth inhibition [2] -8.29% | viability increase [3] -2.37% | viability [4] 90% | viability [5] 91.1% | inhibition [6] 1.11% | RAM network inhibition [7] 2.59%

CCOC(=O)c1c(CC(C)C)csc1NC=O
inactive: growth inhibition [1] -4.46% | growth inhibition [2] -33.1% | viability increase [3] -1.84% | viability [4] 81.8% | viability [5] 80.1% | inhibition [6] 1.18% | RAM network inhibition [7] 0.88%

COc1ccccc1NC(=O)Cn1cnc2c(oc3ccccc32)c1=O
inactive: growth inhibition [1] -11.8% | growth inhibition [2] -11.6% | viability increase [3] -1.93% | viability [4] 107% | viability [5] 100% | inhibition [6] 1.6% | RAM network inhibition [7] -1.27%

COc1ccc(C2C(C(=O)Nc3cc(C)on3)c3ccccc3C(=O)N2C)cc1OC (stereo not drawn)
inactive: growth inhibition [1] -4.48% | growth inhibition [2] 2.73% | viability increase [3] 0.61% | viability [4] 102% | viability [5] 99.4% | inhibition [6] 1.24% | RAM network inhibition [7] 4.64%

N=c1c2c3c(sc2nc2n1CCCCC2)CCCCC3
inactive: growth inhibition [1] -5.75% | growth inhibition [2] -13.7% | viability increase [3] -5.46% | viability [4] 67.7% | viability [5] 71.7% | inhibition [6] 0.715% | RAM network inhibition [7] 5.69%

Cc1cc(C)c(C#N)c(Nc2ccc3c(c2)OCCO3)n1
inactive: growth inhibition [1] 0.055% | growth inhibition [2] -10.2% | viability increase [3] -1.17% | viability [4] 97.6% | viability [5] 93.9% | inhibition [6] 0.915% | RAM network inhibition [7] 0.66%

COC(=O)c1cc(OC)c(OC)cc1N=CC1=C(O)CC(C)(C)CC1=O
inactive: growth inhibition [1] -14.9% | growth inhibition [2] -8.12% | viability increase [3] -0.98% | viability [4] 99.5% | viability [5] 94.1% | inhibition [6] 1.6% | RAM network inhibition [7] 3.12%

O=C1c2ccccc2NC(c2ccccc2)N1c1ccc(O)cc1 (stereo not drawn)
inactive: growth inhibition [1] -0.23% | growth inhibition [2] 1.65% | viability increase [3] -3.15% | viability [4] 87.1% | viability [5] 90.8% | inhibition [6] 1.19% | RAM network inhibition [7] 1.89%

CC(=O)c1cccc(NC(=O)C2CCN(S(=O)(=O)c3ccc(F)cc3)CC2)c1
inactive: growth inhibition [1] -6.23% | growth inhibition [2] 1.16% | viability increase [3] -2.82% | viability [4] 92% | viability [5] 93.5% | inhibition [6] 3.66% | RAM network inhibition [7] 5.67%

O=C(NCc1ccccn1)c1ccc2ccccc2n1
inactive: growth inhibition [1] 4.58% | growth inhibition [2] -7.25% | viability increase [3] -1.47% | viability [4] 111% | viability [5] 102% | inhibition [6] 1.32% | RAM network inhibition [7] 5.32%

COc1ccc(NC(=O)c2cc3ccccn3n2)cc1
inactive: growth inhibition [1] -2.21% | growth inhibition [2] 0.42% | viability increase [3] -0.18% | viability [4] 81% | viability [5] 73.1% | inhibition [6] -0.545% | RAM network inhibition [7] 0.83%

COC(=O)c1cnn2c(C)c(Cc3cccc(F)c3)c(C)nc12
inactive: growth inhibition [1] -5.12% | growth inhibition [2] -16% | viability increase [3] -5.7% | viability [4] 92.3% | viability [5] 80.9% | inhibition [6] 1.53% | RAM network inhibition [7] 2.9%

COc1ccccc1S(=O)(=O)Cc1ccc(C(=O)NCc2ccc3c(c2)OCO3)o1
inactive: growth inhibition [1] -4.21% | growth inhibition [2] -26.9% | viability increase [3] -2.83% | viability [4] 91.9% | viability [5] 87.4% | inhibition [6] 1.9% | RAM network inhibition [7] 6.73%

COc1cccc(-c2cc(C(F)(F)F)nc(N3CCOCC3)n2)c1
inactive: growth inhibition [1] -4.32% | growth inhibition [2] -9.04% | viability increase [3] 0.16% | viability [4] 73.5% | viability [5] 77.8% | inhibition [6] 1.38% | RAM network inhibition [7] 6.83%

Cc1cnc(C(=O)OCC(=O)Nc2cccc(Cl)c2)cn1
inactive: growth inhibition [1] -0.055% | growth inhibition [2] 1.48% | viability increase [3] -3.1% | viability [4] 92.5% | viability [5] 92.3% | inhibition [6] 0.405% | RAM network inhibition [7] 0.67%

O=C(NCc1ccc2c(c1)OCO2)C1CCC(CNc2c(N3CCCC3)c(=O)c2=O)CC1 (stereo not drawn)
inactive: growth inhibition [1] -5.55% | growth inhibition [2] -7.12% | viability increase [3] -1.29% | viability [4] 104% | viability [5] 102% | inhibition [6] 3.97% | RAM network inhibition [7] 1.53%

Cc1ccc(N(C(=O)c2cccs2)C2C=CS(=O)(=O)C2)cc1 (stereo not drawn)
inactive: growth inhibition [1] -11.1% | growth inhibition [2] -10.6% | viability increase [3] -2.23% | viability [4] 98.3% | viability [5] 94% | inhibition [6] 1.96% | RAM network inhibition [7] 1.19%

COc1ccc(C(=O)N2CCN(c3c(C)cccc3C)CC2)cc1OC
inactive: growth inhibition [1] -19.6% | growth inhibition [2] -4.21% | viability increase [3] 0.4% | viability [4] 80.8% | viability [5] 72% | inhibition [6] 0.89% | RAM network inhibition [7] 1.36%

C=COCCn1c(-c2nonc2N)nc2ccccc21
inactive: growth inhibition [1] -6.54% | growth inhibition [2] -3.9% | viability increase [3] -4.61% | viability [4] 82.4% | viability [5] 74.9% | inhibition [6] 1.75% | RAM network inhibition [7] 6.18%

CS(=O)(=O)Nc1ccccc1Oc1ccccc1
inactive: growth inhibition [1] -4.92% | growth inhibition [2] 2.56% | viability increase [3] -0.66% | viability [4] 97.5% | viability [5] 92.8% | inhibition [6] -0.23% | RAM network inhibition [7] -0.46%

CCCNc1nc2c(c(=O)[nH]c(=O)n2C)n1Cc1ccc(F)cc1
inactive: growth inhibition [1] -1.32% | growth inhibition [2] -1.12% | viability increase [3] -2% | viability [4] 104% | viability [5] 92.9% | inhibition [6] 0.945% | RAM network inhibition [7] 0.57%

COc1ccc(-n2c(Cc3cccn3C)nnc2SCC(=O)NC2CCCC2)cc1
inactive: growth inhibition [1] -6.13% | growth inhibition [2] 5.99% | viability increase [3] 0.53% | viability [4] 94.1% | viability [5] 92.4% | inhibition [6] 0.835% | RAM network inhibition [7] 3.89%

CC(=O)Nc1nnc(C)s1
inactive: growth inhibition [1] -17% | growth inhibition [2] -8.07% | viability increase [3] -2.11% | viability [4] 103% | viability [5] 93.3% | inhibition [6] 1.29% | RAM network inhibition [7] 1.53%
